Screens (PubChem BioAssay)
Hsp70 activator: switches on Hsp70 transcription; 200,000 compounds, 0.04% hits; activation, % at 10 µM; HeLa Hsp70 promoter luciferase reporter, luminescence; scaled: vehicle 0, proteasome-inhibitor control 100%;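 active means activation above the mean across all tested compounds plus 3 SD, cutoff set per campaign, cut at about 5.5% in these data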
HSF1 activator: increases HSF-1 driven luciferase reporter signal | NIH3T3-HGL HSF-1 luciferase reporter, MG132, 8 h; 100% = twice DMSO control signal | activation, % at 9 µM | 300,000 compounds, 1.7% hits;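 active means mean replicate activation of at least 50% with a set share of replicates each reaching 50%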
T cruzi repl: blocks replication of Trypanosoma cruzi. T. cruzi beta-gal in NIH3T3, luminescence, 90 h. inhibition, % (test concentration not listed). 300,000 compounds, 1.4% hits. AID 1885;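 active means mean inhibition across valid replicates above about 55%, limit read from the data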;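 further: signal also drops with host cell toxicity which is not excluded here; higher percent means less beta-gal luminescence so fewer parasites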
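compound dosing = single 50 nL compound addition per well in DMSO | material = NIH/3T3 host cells with β-galactosidase reporter T. cruzi | input = 5,000 host fibroblasts per well | timing = ≥90 h infection period, 3 h prior cell attachment | read-out basis = percent inhibition of parasite-derived β-gal signal | detection = GalScreen β-gal luminescence, detergent lysis, 60 min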
L major viab: inhibitors of Leishmania major promastigote growth. inhibition, % at 10 µM. 200,000 compounds, 9% hits. Leishmania major promastigotes, resazurin fluorescence viability; in the data active means inhibition above about 50%;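 further: promastigotes grown with compound for 44 hours at 28 °C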
HSF1 inhib: HSF1 inhibition | NIH3T3-HGL HSE-luciferase, MG132-induced, luminescence 8 h; active compounds read low | activity change, negative = inhibition, % at 7.5 µM (by protocol) | 300,000 compounds, 0.77% hits | AID 2098;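 active means more than half of replicate wells show activity change below -50%, luminescence cut by over half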;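 further: luciferase reports HSF-1 transcriptional activity via heat shock element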
Of the large screens only hits and unclear results are named; the others gave an inactive call. Many of the other results were omitted from the sample, so hits are more common in it than they were.

CCCCCCCCCCOC(=O)Cn1c(COc2ccccc2C)[n+](C)c2ccccc21	T cruzi repl 65 (no result: Hsp70 activator, L major viab)
CC(C)OC(=O)Nc1ccc(Oc2c(F)c(F)c(F)c(F)c2F)cc1	none
CN(C)C(C(=O)NC1CCCCC1)c1ccc(Cl)cc1 (centres undefined)	none
O=C(Nc1cccc(NC(=O)c2ccc(-c3cccc(Br)c3)o2)c1)c1ccco1	T cruzi repl 54.6, L major viab 59.8
CC(C)CC(c1nnnn1Cc1cccs1)N1CCN(c2nc3ccccc3s2)CC1 (centres undefined)	L major viab 98
CCn1c(CSc2nc3ccccc3s2)nc2ccccc21	HSF1 activator 75.7
O=C(Nc1cccc(C(F)(F)F)c1)N(Cc1ccc(Cl)cc1)CC(O)C(F)(F)F (centres undefined)	L major viab 95.9
CCCn1c(=N)n(CC(=O)c2ccc(Cl)cc2)c2ccccc21	none (no result: Hsp70 activator, L major viab)
CCCOC(=O)C1=C(C)NC2=C(C(=O)CC(C)(C)C2)C1c1cccnc1 (centres undefined)	L major viab 90
O=C(Nc1ccc(Cl)cc1)OCc1ccccn1	HSF1 activator 57
O=C(NNC(=O)C1CC(=O)N(Cc2ccccc2)C1)c1ccc(Br)cc1 (centres undefined)	none (no result: Hsp70 activator, L major viab)
O=c1[nH]c2ccccc2cc1CN(Cc1cccnc1)S(=O)(=O)c1ccc(Cl)cc1	none (no result: Hsp70 activator, L major viab)
Cn1c(N)c(C(=O)CSc2nc3ccccc3c(=O)n2Cc2ccccc2)c(=O)n(C)c1=O	none (no result: Hsp70 activator, L major viab)
COc1cccc(NC(=S)N(CCCN2CCCC(C)C2)Cc2cccs2)c1 (centres undefined)	L major viab 99.7
CCOc1ccc(S(=O)(=O)NNS(=O)(=O)c2ccc(C)cc2C)cc1	none (no result: Hsp70 activator, L major viab)
N#Cc1ccc(NC(=O)Nc2ccc(Cl)cc2)cc1	T cruzi repl 71.4
COc1cc(C)ccc1OCc1cc(C(=O)N(Cc2nccn2C)C(C)C)no1	HSF1 activator 57.9 (no result: Hsp70 activator, L major viab)
Cc1cccc2c1Sc1ccc(Cl)cc1CC2N1CCNCC1 (centres undefined)	T cruzi repl 63.4 (no result: Hsp70 activator, L major viab)
CCn1cc(CNC(=O)C2CCC(=O)N(C3CCCCCC3)C2)cn1 (centres undefined)	none (no result: Hsp70 activator, L major viab)
Cc1ccc(OC(C)C(=O)Nc2ccncc2)cc1C (centres undefined)	none (no result: Hsp70 activator, L major viab)
O=C(Nc1ccc(Cl)cc1)C1C2CCCCC21 (centres undefined)	HSF1 activator 79 (no result: Hsp70 activator, L major viab)
CCOC(=O)c1cnc2ccccc2c1Nc1ccc2c(c1)OCCO2	HSF1 inhib -61
CN(C)c1ccc(CNCCC2(O)CCOC(C)(C)C2)cc1 (centres undefined)	none (no result: HSF1 activator, T cruzi repl, HSF1 inhib)
CCN(CC)c1ccc(/C=N/NC(=O)c2ccc3nc[nH]c3c2)c(O)c1	none (no result: Hsp70 activator, L major viab)
CCn1c(N)nc2c1c(=O)n(C)c(=O)n2C	none
Cn1c(CCN2CCOCC2)nc2cc(NC(=O)COc3ccccc3)ccc21	HSF1 activator 68
Cc1ccc(C2CC(c3cccs3)=NN2C(=O)CCl)cc1 (centres undefined)	T cruzi repl 59 (no result: Hsp70 activator, L major viab)
COc1ccc(Cn2nnnc2C(c2ccccn2)N2CCN(c3cc(Cl)ccc3C)CC2)cc1 (centres undefined)	T cruzi repl 65.2
O=C(COc1ccccc1F)Nc1ccc(S(=O)(=O)Nc2nccs2)cc1	none (no result: Hsp70 activator, L major viab)
O=C(Cn1cncn1)NCCCc1ccccc1	none
CC(=O)Nc1ccc(S(=O)(=O)Nc2ccc(S(=O)(=O)Nc3nccs3)cc2)cc1	none (no result: Hsp70 activator, L major viab)
CC(C)(C)CN1CCNC(=O)C1CC(=O)N1CCN(c2ccccc2)CC1 (centres undefined)	none (no result: Hsp70 activator, L major viab)
COc1ccc(/C=N/Nc2nc(-c3cccc(S(=O)(=O)N4CCCC4)c3)cs2)c(OC)c1	L major viab 69
COc1cccc(/C=C/C(=O)OCC(=O)Nc2cccc(S(=O)(=O)N(C)C)c2)c1	none
Cc1nc2sc(-c3ccccc3)cc2c(=O)n1/N=C/N(C)C	none
COC(=O)c1cnc2c(c(C)nn2C)c1OC	HSF1 activator 59 (no result: Hsp70 activator, L major viab)
COc1ccccc1-n1cc(-c2ccc(Br)cc2)[nH]c1=S	none (no result: Hsp70 activator, L major viab)
Cc1onc(-c2c(F)cccc2Cl)c1C(=O)Nc1cccc(Cn2cccn2)c1	L major viab 62.6
CCOc1ccc(C(=O)Nc2c(C(=O)N3CCC(N4CCCCC4)CC3)oc3ccccc23)cc1	T cruzi repl 58.1 (no result: Hsp70 activator, L major viab)
Cc1ccc(NC(=O)c2cnc3ccccc3n2)cc1C	HSF1 activator 62.5 (no result: Hsp70 activator, L major viab)
Cc1ccc(NS(=O)(=O)c2ccc(NC(=O)C(C)Sc3ccc(Cl)cc3)cc2)c(C)c1 (centres undefined)	L major viab 92
CC(C)(C)C(=O)Nc1ccc(N=Nc2ccccc2)cc1	HSF1 inhib -78.1
COc1ccc([N+](=O)[O-])cc1NC(=O)C(C)OC(=O)C1CCC1 (centres undefined)	none (no result: Hsp70 activator, L major viab)
CSc1nc(-c2ccco2)nn1C(=O)c1cccs1	none
CC(=O)Nc1ccc(NCc2ccc(C)s2)cc1	none (no result: Hsp70 activator, L major viab)
CC(C(=O)Nc1ccc2c(c1)OCCO2)N1Cc2ccccc2C1=O (centres undefined)	none (no result: Hsp70 activator, L major viab)
O=C(CN1CCN(c2ncccn2)CC1)N1CCN(C(c2ccccc2)c2ccccc2)CC1	L major viab 98 (no result: HSF1 activator, T cruzi repl, HSF1 inhib)
Cc1ccc2c(c1)-c1[nH]c(=S)ncc1CS2	none
O=C(CC1S/C(=N/N=C/c2cccs2)NC1=O)Nc1ccc(Cl)cc1 (centres undefined)	L major viab 99
CCCN(CCC)CCCNC(=S)Nc1ccc2nc(N3CCN(CC)CC3)cc(C)c2c1	L major viab 93.7
COC(=O)c1c(NC(=O)Cn2cnc([N+](=O)[O-])n2)sc2c1CCC(C)C2 (centres undefined)	T cruzi repl 57.7, L major viab 99.8
CCN(C(=O)CSc1nc2ccccc2c(=O)n1CCOC)C1CCS(=O)(=O)C1 (centres undefined)	none
Cc1ccc(C(=O)O/N=C/c2ccc(N(C)C)cc2)cc1	none
O=c1cc(-c2cccc([N+](=O)[O-])c2)[nH][nH]1	L major viab 58
O=C1/C(=C/c2ccccc2)Oc2cc(OC(=O)N3CCOCC3)ccc21	L major viab 73.6
Cc1ccccc1C(=O)Nc1ccccc1C(=O)N1CCC(C)CC1	none (no result: Hsp70 activator, L major viab)
Cc1cc(C)nc(SCc2ccc(C(=O)N/N=C/c3cccc(O)c3O)cc2)n1	L major viab 98.0
COc1cccc(NC(=O)CSc2nnc3ccc(-c4ccncc4)nn23)c1	HSF1 activator 58 (no result: Hsp70 activator, L major viab)
COC(=O)C1=C(C)NC2=C(C(=O)CC(C)(C)C2)C1c1cnn(C)c1C (centres undefined)	none (no result: HSF1 activator, HSF1 inhib)
O=C(N/N=C/c1ccc(Br)s1)c1c[nH]c2ccccc12	HSF1 activator 56
CN=c1scc(-c2ccco2)n1/N=C/c1ccc(O)c(O)c1	HSF1 inhib -83
COc1cc(SC#N)ccc1N=Cc1c(C)[nH]n(-c2ccc(Cl)cc2)c1=O	none
O=C(NC1CC1)C1CCN(C2CCN(C(=O)/C=C/c3cccs3)CC2)CC1	L major viab 87
Cc1ccc(CN=c2c([N+](=O)[O-])nn(-c3cccc(Cl)c3)n2O)cc1	none
O=Cc1ccc2ccc3cccnc3c2n1	none (no result: Hsp70 activator, L major viab)
